system: Lewis lung carcinoma cell line; assay: Compound injected intraperitoneally for 8 days and was tested for mean of increased life span in female BDF mice injected intravenously with 3LL Lewis Lung adenocarcinoma into lateral tail vein before 2 days; format: functional, Mus musculus
How it was run: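 Female BDF1 mice (18–20 g) given 6×10^5 log-phase 3LL cells in 0.2 mL RPMI 1640 by lateral tail vein. Drug suspended in DMSO/saline buffered to pH 7.4, dosed ip once daily on days 2–9 (8 treatments); screening dose 50 mg/kg. Mice monitored daily for survival; ILS (%) = (MST treated/MST vehicle control ×100) − 100; significance by Armitage trend test.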

First: Cl.N=C(N)Nc1nc(C(=O)Nc2nc3cccc(-c4ccccc4)c3s2)cs1
Second: Cl.N=C(N)Nc1nc(C(=O)Nc2nc3cc(-c4ccccc4)ccc3s2)cs1
The ILS of the first is higher: 49 for the first, 18 for the second.

Compared with `CCCCOc1ccc2nc(NC(=O)c3csc(N=C(N)N)n3)sc2c1.Cl`, `CCCCOc1ccc2sc(NC(=O)c3csc(N=C(N)N)n3)nc2c1.Cl` is lower in ILS: 59 for the first, 34.5 for the second.

First: N=C(N)Nc1nc(C(=O)Nc2nc3cc(F)c(F)cc3s2)cs1
Second: N=C(N)Nc1nc(C(=O)Nc2nc3cc(Cl)c(F)cc3s2)cs1
The ILS of the first is higher: 62 for the first, 41 for the second.

Compared with `Cl.N=C(N)Nc1nc(C(=O)Nc2nc3c(O)cccc3s2)cs1`, `N=C(N)Nc1nc(C(=O)Nc2nc3c(F)cccc3s2)cs1` is higher in ILS: 14 for the first, 38 for the second.

Compared with `COc1ccc2nc(NC(=O)c3csc(N=C(N)N)n3)sc2c1`, `CCOc1ccc2nc(NC(=O)c3csc(N=C(N)N)n3)sc2c1` is lower in ILS: 7.5 for the first, 6 for the second.

Going from `CSc1cccc2sc(NC(=O)c3csc(N=C(N)N)n3)nc12.Cl` to `Cc1cccc2sc(NC(=O)c3csc(N=C(N)N)n3)nc12.Cl`, the ILS rises from 9 to 44.

Going from `Cl.N=C(N)Nc1nc(C(=O)Nc2nc3ccccc3s2)cs1` to `Cl.N=C(N)Nc1nc(C(=O)Nc2nc3cc(O)ccc3s2)cs1`, the ILS falls from 15 to 10.

First: N=C(N)Nc1nc(C(=O)Nc2nc3cccc(C(F)(F)F)c3s2)cs1
Second: Cl.N=C(N)Nc1nc(C(=O)Nc2nc3ccc(Cl)c(C(F)(F)F)c3s2)cs1
The ILS of the first is lower: 35 for the first, 69 for the second.

Compared with `N=C(N)Nc1nc(C(=O)Nc2nc3c(F)ccc(F)c3s2)cs1`, `Cl.N=C(N)Nc1nc(C(=O)Nc2nc3cc(F)cc(F)c3s2)cs1` is lower in ILS: 26 for the first, 22 for the second.

First: N=C(N)Nc1nc(C(=O)Nc2nc3cc(Cl)c(Cl)cc3s2)cs1
Second: N=C(N)Nc1nc(C(=O)Nc2nc3cc(F)c(Cl)cc3s2)cs1
The ILS of the first is lower: 71 for the first, 75 for the second.

Going from `N=C(N)Nc1nc(C(=O)Nc2nc3cc(F)ccc3s2)cs1` to `N=C(N)Nc1nc(C(=O)Nc2nc3ccc(F)cc3s2)cs1`, the ILS falls from 67.6 to 38.8.

Going from `CCc1ccc2nc(NC(=O)c3csc(N=C(N)N)n3)sc2c1.Cl` to `CCCc1ccc2nc(NC(=O)c3csc(N=C(N)N)n3)sc2c1.Cl`, the ILS falls from 33 to 21.5.

Compared with `Cl.N=C(N)Nc1nc(C(=O)Nc2nc3ccc(Cl)cc3s2)cs1`, `Cl.N#Cc1ccc2nc(NC(=O)c3csc(NC(=N)N)n3)sc2c1` is lower in ILS: 58 for the first, 53 for the second.

First: CC(C)(C)c1ccc2nc(NC(=O)c3csc(N=C(N)N)n3)sc2c1.Cl
Second: Cc1ccc2nc(NC(=O)c3csc(N=C(N)N)n3)sc2c1
The ILS of the first is higher: 61 for the first, 37.3 for the second.

First: CCc1cc(C#N)cc2sc(NC(=O)c3csc(N=C(N)N)n3)nc12.Cl
Second: Cc1cc(F)cc2sc(NC(=O)c3csc(N=C(N)N)n3)nc12.Cl
The ILS of the first is higher: 38 for the first, 29 for the second.

First: CCOc1ccc2sc(NC(=O)c3csc(N=C(N)N)n3)nc2c1.Cl
Second: CC(C)Oc1ccc2sc(NC(=O)c3csc(N=C(N)N)n3)nc2c1.Cl
The ILS of the first is higher: 44 for the first, 23 for the second.

Compared with `CC(C)c1cccc2sc(NC(=O)c3csc(N=C(N)N)n3)nc12.Cl`, `COc1cccc2sc(NC(=O)c3csc(N=C(N)N)n3)nc12.Cl` is higher in ILS: 24 for the first, 45 for the second.

Compared with `CCOc1ccc(F)c2sc(NC(=O)c3csc(N=C(N)N)n3)nc12`, `CCOc1ccc(Cl)c2sc(NC(=O)c3csc(N=C(N)N)n3)nc12` is higher in ILS: 53 for the first, 75 for the second.

First: COc1ccc(C(F)(F)F)c2sc(NC(=O)c3csc(N=C(N)N)n3)nc12
Second: COc1ccc(Cl)c2sc(NC(=O)c3csc(N=C(N)N)n3)nc12
The ILS of the first is lower: 17 for the first, 69 for the second.

First: N=C(N)Nc1nc(C(=O)Nc2nc3cc(Cl)c(C(N)=O)cc3s2)cs1
Second: N=C(N)Nc1nc(C(=O)Nc2nc3cc(F)c(O)cc3s2)cs1
The ILS of the first is higher: 42 for the first, 23 for the second.

First: CC(C)c1ccc2nc(NC(=O)c3csc(N=C(N)N)n3)sc2c1
Second: CSc1ccc2nc(NC(=O)c3csc(N=C(N)N)n3)sc2c1
The ILS of the first is higher: 38 for the first, 25.5 for the second.

Going from `N=C(N)Nc1nc(C(=O)Nc2nc3c(Cl)cccc3s2)cs1` to `N=C(N)Nc1nc(C(=O)Nc2nc3c([N+](=O)[O-])cccc3s2)cs1`, the ILS rises from 18 to 30.

Going from `N=C(N)Nc1nc(C(=O)Nc2nc3ccc(-c4ccccc4)cc3s2)cs1` to `Cl.N=C(N)Nc1nc(C(=O)Nc2nc3ccc([N+](=O)[O-])cc3s2)cs1`, the ILS falls from 67 to 51.7.

Going from `Cc1cc(C(F)(F)F)cc2sc(NC(=O)c3csc(N=C(N)N)n3)nc12` to `Cc1cc(C)c2nc(NC(=O)c3csc(N=C(N)N)n3)sc2c1`, the ILS rises from 19 to 64.

Going from `CCCCCS(=O)(=O)c1ccc2nc(NC(=O)c3csc(N=C(N)N)n3)sc2c1` to `CS(=O)(=O)c1ccc2sc(NC(=O)c3csc(N=C(N)N)n3)nc2c1`, the ILS falls from 30 to 1.

`N=C(N)Nc1nc(C(=O)Nc2nc3ccc(C(N)=O)cc3s2)cs1` and `Cl.N=C(N)Nc1nc(C(=O)Nc2nc3ccc(S(N)(=O)=O)cc3s2)cs1` are the same in ILS: 1 for the first, 1 for the second.

Compared with `COc1ccc2sc(NC(=O)c3csc(N=C(N)N)n3)nc2c1C`, `Cc1c(F)ccc2sc(NC(=O)c3csc(N=C(N)N)n3)nc12.Cl` is higher in ILS: 57 for the first, 62 for the second.

Compared with `Cc1cc2nc(NC(=O)c3csc(N=C(N)N)n3)sc2cc1C.Cl`, `COc1cc2nc(NC(=O)c3csc(N=C(N)N)n3)sc2cc1OC` is lower in ILS: 18 for the first, 5 for the second.

Compared with `Cc1cc(Cl)cc2sc(NC(=O)c3csc(N=C(N)N)n3)nc12`, `Cc1c(Cl)ccc2sc(NC(=O)c3csc(N=C(N)N)n3)nc12.Cl` is higher in ILS: 15 for the first, 73 for the second.

Compared with `CSc1ccc2sc(NC(=O)c3csc(N=C(N)N)n3)nc2c1.Cl`, `COc1cc2nc(NC(=O)c3csc(N=C(N)N)n3)sc2cc1Cl` is higher in ILS: 1 for the first, 21 for the second.

Compared with `Cc1ccc(F)c2sc(NC(=O)c3csc(N=C(N)N)n3)nc12.Cl`, `COc1cc([N+](=O)[O-])cc2sc(NC(=O)c3csc(N=C(N)N)n3)nc12` is lower in ILS: 53 for the first, 20 for the second.

`Cl.N=C(N)Nc1nc(C(=O)Nc2nc3cc([N+](=O)[O-])ccc3s2)cs1` was tested, and the ILS was 57.

Source: ChEMBL document CHEMBL1125822, “Quantitative structure-activity relationships of antitumor guanidinothiazolecarboxamides with survival enhancement for therapy in the 3LL Lewis lung carcinoma model” (1991)
